Active and inactive are the calls of the source.
What was measured:
Hepacivirus hominis [1] = assay: Inhibition of HCV NS3 helicase overexpressed in Escherichia coli BL21(DE3) assessed as inhibition of DNA unwinding activity at 10 uM by FRET assay
Hepacivirus hominis [2] = assay: Inhibition of HCV NS3 helicase ATP hydrolysis activity overexpressed in Escherichia coli BL21(DE3) assessed as inhibition of inorganic phosphate release by AM/MG-based colometric analysis in the presence of M13 ssDNA
[3] = system: Severe acute respiratory syndrome-related coronavirus; assay: Inhibition of SARS coronavirus nsP13 helicase activity expressed in Escherichia coli Rosetta assessed inhibition of DNA unwinding activity at 10 uM by FRET assay
How it was run: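 FRET dsDNA-unwinding assay using fluorescein/TAMRA-labelled duplex. When nsP13 unwinds the duplex, fluorescein emission is unquenched. Compound was added to the unwinding reaction at 10 µM, and fluorescence was read at 535 nm.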

Measured: inhibition

CCCCCCCCCCCCC/C=C1/C(=O)O[C@H](C)[C@@H]1O
inactive: all assays above

CC(C)=CCC[C@](C)(O[C@@H]1O[C@H](CO[C@@H]2O[C@H](CO)[C@@H](O)[C@H](O)[C@H]2O)[C@@H](O)[C@H](O)[C@H]1O)[C@H]1CC[C@]2(C)[C@@H]1[C@H](O)C[C@@H]1[C@@]3(C)CC[C@H](O[C@@H]4O[C@H](CO)[C@@H](O)[C@H](O)[C@H]4O)C(C)(C)[C@@H]3CC[C@]12C
inactive: all assays above

CC[C@H](/C=C/[C@@H](C)[C@H]1CC[C@H]2[C@@H]3CC=C4C[C@@H](O)CC[C@]4(C)[C@H]3CC[C@]12C)C(C)C
inactive: all assays above

C=C(C)C(C)(C)CC[C@@H](C)[C@H]1CC[C@@]2(C)[C@@H]3CC[C@H]4C(C)(C)C(=O)CC[C@]4(C)C3=CC[C@]12C
inactive: all assays above

COc1c(O)cc2oc3cc(O)c(CC=C(C)C)c(O)c3c(=O)c2c1CC=C(C)C
inactive: all assays above

COc1ccc(/C=C/C(=O)O[C@H]2[C@@H]3C=CO[C@@H](O[C@@H]4O[C@H](CO)[C@@H](O)[C@H](O)[C@H]4O)[C@@H]3[C@@]3(CO)O[C@@H]23)cc1O
inactive: all assays above

O=C(/C=C/c1ccccc1)NCCCCNC(=O)c1ccc(O)cc1
inactive: all assays above

CC(C)=CCC[C@](C)(O[C@@H]1O[C@H](CO[C@@H]2O[C@H](CO)[C@@H](O)[C@H](O)[C@H]2O)[C@@H](O)[C@H](O)[C@H]1O)[C@H]1CC[C@]2(C)[C@@H]1[C@H](O)C[C@@H]1[C@@]3(C)CC[C@H](O[C@@H]4O[C@H](CO)[C@@H](O)[C@H](O)[C@H]4O[C@@H]4O[C@H](CO)[C@@H](O)[C@H](O)[C@H]4O)C(C)(C)[C@@H]3CC[C@]12C
inactive: all assays above

C=CCc1cc(OC)c(O)c(OC)c1
inactive: all assays above

COc1ccc(-c2oc3c(CC=C(C)C)c(O[C@@H]4O[C@H](CO)[C@@H](O)[C@H](O)[C@H]4O)cc(O)c3c(=O)c2O[C@@H]2O[C@@H](C)[C@H](O)[C@@H](O)[C@H]2O)cc1
inactive: all assays above

COc1cc(/C=C/C(=O)CC(=O)/C=C/c2ccc(O)c(OC)c2)ccc1O
inactive: all assays above

O=C(/C=C/c1ccccc1)NCCCCNC(=O)c1ccccc1
inactive: all assays above

C/C=C(/C)C(=O)O[C@H]1Cc2c(cc3oc(C)cc(=O)c3c2O)OC1(C)C
inactive: all assays above

CC[C@H](CC[C@@H](C)[C@H]1CC[C@H]2[C@@H]3CC=C4C[C@@H](O)CC[C@]4(C)[C@H]3CC[C@]12C)C(C)C
inactive: all assays above

C/C=C(/C)C(=O)O[C@H]1Cc2c(cc3oc(CO)cc(=O)c3c2O)OC1(C)C
inactive: all assays above

O=C(O)[C@H]1O[C@@H](Oc2cc3oc(-c4ccc(O)cc4)cc(=O)c3c(O)c2O)[C@H](O)[C@@H](O)[C@@H]1O
inactive: all assays above

COc1c2c(cc3oc(C)cc(=O)c13)OC(C(C)(C)O[C@H]1O[C@@H](CO)[C@H](O)[C@@H](O)[C@@H]1O)C2 (stereo partly specified)
inactive: all assays above

Source: ChEMBL document CHEMBL2057104, “Identification of myricetin and scutellarein as novel chemical inhibitors of the SARS coronavirus helicase, nsP13” (Bioorg Med Chem Lett, 2012)
